{"source": "paper PMC5736852", "about": "(British Journal of Clinical Pharmacology, 2017)", "key": {"[1]": {"assay": "Global population pharmacokinetic analysis of alisertib in cancer patients", "assay_type": "in vivo, human", "conditions": "for half-life: human, plasma, oral"}, "[2]": {"assay": "Exposure–safety logistic regression", "assay_type": "in vivo, human", "method_in_brief": "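Cancer patients (Western and Japan/East Asia) took oral test compound for 7 days in 21-day cycles, fasting from 2 h before to 1 h after dosing. Plasma levels were measured by LC/MS/MS. Per-patient time-averaged AUC per day covered dosing start to onset of worst-grade toxicity, from actual doses and individual CL/F from a two-compartment population PK model. Incidence (n = 591/593/594) was regressed logistically on log-transformed AUC.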"}, "[3]": {"conditions": "Western patients, cited from earlier work"}, "[4]": {"conditions": "cited from earlier work"}, "[5]": {"conditions": "30 mg b.i.d., patients in East Asia"}, "[6]": {"conditions": "50 mg b.i.d., patients in East Asia"}, "[7]": {"conditions": "50 mg b.i.d., patients in the West"}, "[8]": {"conditions": "East Asian patients, b.i.d. dosing"}}, "note": "Read-outs that look alike come from different tables or passages of the source. Marks after values point to notes of the source that are not given here."}
{"smiles": "COc1cc(Nc2ncc3c(n2)-c2ccc(Cl)cc2C(c2c(F)cccc2OC)=NC3)ccc1C(=O)O", "note": "[alisertib]", "values": [{"measurement": "GM (CV) dose-normalized alisertib AUC(0–τ)", "setting": "[1]; Asian patients in Asia, n = 59", "value": "797 (45%) nM.h"}, {"measurement": "GM (CV) dose-normalized alisertib AUC(0–τ)", "setting": "[1]; Asian patients in the West, n = 8", "value": "475 (43%) nM.h"}, {"measurement": "geometric mean (%CV) dose-normalized alisertib AUC0–τ,ss", "setting": "[1]; Region East, All (Japanese, Korean, Chinese), n = 59", "value": "797 (45) nM.h mg^–1"}, {"measurement": "geometric mean (%CV) dose-normalized alisertib AUC0–τ,ss", "setting": "[1]; Region East, Chinese, n = 22", "value": "752 (48) nM.h mg^–1"}, {"measurement": "geometric mean (%CV) dose-normalized alisertib AUC0–τ,ss", "setting": "[1]; Region East, Japanese, n = 23", "value": "799 (34) nM.h mg^–1"}, {"measurement": "geometric mean (%CV) dose-normalized alisertib AUC0–τ,ss", "setting": "[1]; Region East, Korean, n = 13", "value": "885 (53) nM.h mg^–1"}, {"measurement": "geometric mean (%CV) dose-normalized alisertib AUC0–τ,ss", "setting": "[1]; Region West, All non-Asian races, n = 604", "value": "482 (43) nM.h mg^–1"}, {"measurement": "geometric mean (%CV) dose-normalized alisertib AUC0–τ,ss", "setting": "[1]; Region West, All, n = 612", "value": "482 (43) nM.h mg^–1"}, {"measurement": "geometric mean (%CV) dose-normalized alisertib AUC0–τ,ss", "setting": "[1]; Region West, Asian, n = 8", "value": "475 (43) nM.h mg^–1"}, {"measurement": "geometric mean (%CV) dose-normalized alisertib AUC0–τ,ss", "setting": "[1]; Region West, Black, n = 33", "value": "462 (57) nM.h mg^–1"}, {"measurement": "geometric mean (%CV) dose-normalized alisertib AUC0–τ,ss", "setting": "[1]; Region West, White, n = 556", "value": "482 (43) nM.h mg^–1"}, {"measurement": "BSAV1, effect of BSA on V1/F, pop value", "setting": "[1]; final model", "value": 0.899}, {"measurement": "CL/F, V1/F, V2/F and Q/F lower in the East Asian region", "setting": "[1]; final model", "value": 34.1, "unit": "%"}, {"measurement": "KTR, transit compartment rate constant, pop value", "setting": "[1]; final model", "value": "4.17 1 h^–1"}, {"measurement": "V1/F, apparent central volume, pop value", "setting": "[1]; final model", "value": 54.3, "unit": "L"}, {"measurement": "V2/F, apparent peripheral volume, pop value", "setting": "[1]; final model", "value": 28.7, "unit": "L"}, {"measurement": "net mean transit time for oral absorption", "setting": "[1]; final model", "value": 0.96, "unit": "h"}, {"measurement": "CL/F, apparent clearance, pop value", "setting": "[1]; final model (analysis data set n = 422)", "value": 4.11, "unit": "l h^–1"}, {"measurement": "higher bioavailability (F) in East Asian region compared with Western patients", "setting": "[1]; final model, covariate effect of region on F", "value": 52, "unit": "%"}, {"measurement": "RGNF, effect of region, pop value", "setting": "[1]; final model, affected parameters multiplied by (1–0.341) for East Asian region", "value": "−0.341 ^a"}, {"measurement": "half-life", "setting": "[1]; population alpha half-life, final model", "value": 1.71, "unit": "h"}, {"measurement": "half-life", "setting": "[1]; population beta half-life, final model", "value": 15.1, "unit": "h"}, {"measurement": "GM (CV) dose-normalized alisertib AUC(0–τ)", "setting": "[1]; non-Asian patients in the West, n = 604", "value": "482 (43%) nM.h"}, {"measurement": "estimated population mean time-averaged AUC", "setting": "[2]; [5]", "value": 14.23, "unit": "μM*h day^–1"}, {"measurement": "estimated probability of grade ≥2 diarrhoea", "setting": "[2]; [5]", "value": 12, "unit": "%"}, {"measurement": "estimated probability of grade ≥2 stomatitis", "setting": "[2]; [5]", "value": 6.5, "unit": "%"}, {"measurement": "estimated probability of grade ≥3 neutropenia", "setting": "[2]; [5]", "value": 37, "unit": "%"}, {"measurement": "estimated population mean time-averaged AUC", "setting": "[2]; [6]", "value": 23.72, "unit": "μM*h day^–1"}, {"measurement": "estimated probability of grade ≥2 diarrhoea", "setting": "[2]; [6]", "value": 17, "unit": "%"}, {"measurement": "estimated probability of grade ≥2 stomatitis", "setting": "[2]; [6]", "value": 13, "unit": "%"}, {"measurement": "predicted probability of grade ≥3 neutropenia", "setting": "[2]; [6]", "value": 46, "unit": "%"}, {"measurement": "estimated population mean time-averaged AUC", "setting": "[2]; [7]", "value": 15.63, "unit": "μM*h day^–1"}, {"measurement": "estimated probability of grade ≥2 diarrhoea", "setting": "[2]; [7]", "value": 13, "unit": "%"}, {"measurement": "estimated probability of grade ≥2 stomatitis", "setting": "[2]; [7]", "value": 7, "unit": "%"}, {"measurement": "predicted probability of grade ≥3 neutropenia", "setting": "[2]; [7]", "value": 39, "unit": "%"}, {"measurement": "maximum tolerated dose (MTD)", "setting": "[3]; b.i.d. for 7 days in a 21-day cycle", "value": 50, "unit": "mg"}, {"measurement": "median Tmax", "setting": "[3]; postdose", "value": "2 to 3", "unit": "h"}, {"measurement": "mean steady-state half-life following multiple dosing", "setting": "[3]", "value": "19 to 23", "unit": "h"}, {"measurement": "patients who discontinued alisertib owing to treatment-emergent AEs", "setting": "[4]; East Asian patients, 30 mg b.i.d., two of 30 patients", "value": 6.7, "unit": "%"}, {"measurement": "half-life", "setting": "[4]; [8]", "value": "15 to 17", "unit": "h"}, {"measurement": "median Tmax", "setting": "[4]; [8]", "value": "2 to 3", "unit": "h"}, {"measurement": "maximum tolerated dose (MTD)", "setting": "[4]; East Asian patients, b.i.d. for 7 days in 21-day cycles", "value": 30, "unit": "mg"}, {"measurement": "higher geometric mean steady-state systemic exposure in East Asian patients", "setting": "[4]; East Asian vs Western patients", "value": "approximately 70%"}, {"measurement": "mean CL/F in East Asian patients lower than in Western patients", "setting": "[4]; East Asian vs Western patients", "value": "approximately 40%"}]}
